Legend:
[1] = Effect on mitochondrial activity in human HepG2 cells upto 10 uM; format: toxicity, cell-based; settings: hepg2, 10 µM
[2] = Plasma protein binding in dog at 1 uM incubated for 4 to 24 hrs by equilibrium dialysis method; format: ADME, cell-free, Canis lupus familiaris; settings: time 4-24 hrs, read-out: PPB (converted)
Procedure, shortened: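 Rapid equilibrium dialysis in mouse, rat, dog, monkey or human plasma for 4 or 24 h; test concentrations 1, […].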

[3] = Volume of distribution at steady state in Cynomolgous monkey at 1 mg/kg, iv by LC-MS/MS analysis; format: ADME, organism-based, Macaca fascicularis; settings: cynomolgus monkey, in vivo, read-out: Vdss
Procedure, shortened: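 Fasted males (C57BL6 mice, Sprague−Dawley rats, beagle dogs, cynomolgus monkeys) given a single IV dose of 1 mg/kg in 80% PEG 400 in water. Plasma concentrations measured by LC-MS/MS. Vss derived by noncompartmental analysis using nominal dose and nominal sampling times.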

[4] = Tmax in Sprague-Dawley rat at 5 mg/kg, po by LC-MS/MS analysis; format: ADME, organism-based; settings: in vivo
Procedure, shortened: (§1)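 Fasted males (C57BL6 mice, Sprague−Dawley rats, beagle dogs, cynomolgus monkeys) given a single oral solution dose of 5 mg/kg in 80% PEG 400 in water. Plasma sampled over time, analysed by LC-MS/MS. Noncompartmental analysis used nominal doses and nominal sampling times.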

[5] = AUC (infinity) in C57BL/6J mouse at 5 mg/kg, po by LC-MS/MS analysis; format: ADME, organism-based; settings: in vivo
Procedure, shortened: (§2)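 Single dose to fasted male C57BL6 mice, Sprague-Dawley rats, beagle dogs and cynomolgus monkeys, either IV at 1 mg/kg or PO as a solution at 5 mg/kg, in 80% PEG 400 in water. Plasma concentrations were measured by LC-MS/MS. PK parameters come from noncompartmental analysis using nominal doses and nominal sampling times.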

[6] = AUC (infinity) in Beagle dog at 1 mg/kg, iv by LC-MS/MS analysis; format: ADME, organism-based, Canis lupus familiaris; settings: in vivo; procedure, shortened: as §2
[7] = Effect on cell proliferation in bone marrow (unknown origin) upto 10 uM; format: toxicity, tissue-based
[8] = Half life in C57BL/6J mouse at 1 mg/kg, iv by LC-MS/MS analysis; format: ADME, organism-based; settings: in vivo; procedure, shortened: as §2
[9] = Effect on differentiation of human HPC cells upto 10 uM; format: toxicity, cell-based
[10] = target: Multidrug and toxin extrusion protein 2 (Homo sapiens, UniProt Q86VL8); assay: Inhibition of MATE2 (unknown origin) transfected in HEK293 cells; format: cell-based
Sequence of Multidrug and toxin extrusion protein 2 (Q86VL8 whole entry): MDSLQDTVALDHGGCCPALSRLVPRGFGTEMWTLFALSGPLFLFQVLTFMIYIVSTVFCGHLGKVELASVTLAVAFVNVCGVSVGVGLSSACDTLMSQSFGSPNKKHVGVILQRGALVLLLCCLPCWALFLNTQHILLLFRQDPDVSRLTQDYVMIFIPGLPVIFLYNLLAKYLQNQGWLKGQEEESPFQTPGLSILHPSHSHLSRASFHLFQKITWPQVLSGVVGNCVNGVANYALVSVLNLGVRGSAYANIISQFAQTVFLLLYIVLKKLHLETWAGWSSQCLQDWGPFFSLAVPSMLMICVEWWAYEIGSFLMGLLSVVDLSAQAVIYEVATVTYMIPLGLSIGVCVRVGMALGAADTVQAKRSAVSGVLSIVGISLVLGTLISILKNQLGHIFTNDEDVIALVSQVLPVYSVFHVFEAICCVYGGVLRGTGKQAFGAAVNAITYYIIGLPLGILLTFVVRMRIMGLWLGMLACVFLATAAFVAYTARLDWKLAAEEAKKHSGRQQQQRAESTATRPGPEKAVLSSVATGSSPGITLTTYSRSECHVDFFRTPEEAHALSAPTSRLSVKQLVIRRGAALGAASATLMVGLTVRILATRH

[11] = Tmax in Cynomolgous monkey at 5 mg/kg, po by LC-MS/MS analysis; format: ADME, organism-based, Macaca fascicularis; settings: cynomolgus monkey, in vivo; procedure, shortened: as §1
Hepatitis B virus [12] = assay: Antiviral activity against HBV infected in human primary hepatocyte cells assessed as decrease in HBV DNA production pre-infected cells with virus followed by compound treatment for 3 days and subsequent replacement of medium with compound measured after 4 days by qPCR analysis; format: functional, organism-based
Procedure, shortened: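 Primary human hepatocytes, 80,000/well, infected at MOI 100 in medium with 4% PEG, 2% DMSO, 10% FBS for 24 h, then washed. Compound from 2000 nM in 1/5 dilutions added on day 5 and refreshed on day 8. Medium collected on day 12; extracellular HBV DNA extracted and quantified by qPCR. n = 5 independent experiments.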

[13] = AUC (infinity) in C57BL/6J mouse at 1 mg/kg, iv by LC-MS/MS analysis; format: ADME, organism-based; settings: in vivo; procedure, shortened: as §2
[14] = Metabolic stability in human assessed as half life at 1 uM incubated upto 180 mins
[15] = Half life in Beagle dog at 1 mg/kg, iv by LC-MS/MS analysis; format: ADME, organism-based, Canis lupus familiaris; settings: in vivo; procedure, shortened: as §2
[16] = target: Organic anion transporter 1 (Homo sapiens); assay: Inhibition of OAT1 (unknown origin) transfected in HEK293 cells
[17] = Cmax in Sprague-Dawley rat at 5 mg/kg, po by LC-MS/MS analysis; format: ADME, organism-based; settings: in vivo; procedure, shortened: as §2
[18] = Half life in Cynomolgous monkey at 5 mg/kg, po by LC-MS/MS analysis; format: ADME, organism-based, Macaca fascicularis; settings: cynomolgus monkey, in vivo; procedure, shortened: as §2
Hepatitis B virus [19] = assay: Antiviral activity against HBV genotype D infected in human HepG2.117 cells assessed as decrease in HBV DNA production in presence of 40 percent human serum by qPCR analysis; format: functional, organism-based
Procedure, shortened: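 HepG2.117 cells (integrated genotype D HBV genome, Tet-off promoter; kept in 1 μg/mL doxycycline) were seeded at 20,000 cells/well and given serial compound dilutions (2% DMSO) for 3 days at 37 °C. Lysates were taken in 0.33% NP40. Intracellular HBV DNA was quantified by qPCR and EC50/EC90 derived. For serum shift, 40% human serum was present during incubation. Mean ± SEM, n=3 (serum) or 13.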

[20] = Oral bioavailability in C57BL/6J mouse at 5 mg/kg by LC-MS/MS analysis; format: ADME, organism-based; settings: in vivo
Procedure, shortened: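 Fasted male C57BL6 mice, Sprague–Dawley rats, beagle dogs, cynomolgus monkeys; single IV dose 1 mg/kg or PO solution 5 mg/kg in 80% PEG 400 in water; plasma concentrations measured, noncompartmental analysis with nominal doses and times; F from PO vs IV AUC.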

[21] = Half life in Beagle dog at 5 mg/kg, po by LC-MS/MS analysis; format: ADME, organism-based, Canis lupus familiaris; settings: in vivo; procedure, shortened: as §2
[22] = Apparent permeability across apical to basal side in human Caco-2 cells at 2 uM incubated for 1 hr; format: ADME, cell-based
Procedure, shortened: (§3)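 Bidirectional transport across Caco-2 cells in HBSS, pH 7.4, 0.1% final DMSO. Compound was tested at 1 or 2 μM for 1 h at 37 °C, 5% CO2. Apical and basal samples gave apparent permeability A→B and B→A, and the efflux ratio.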

[23] = Plasma protein binding in dog at 2 uM incubated for 4 to 24 hrs by equilibrium dialysis method; format: ADME, cell-free, Canis lupus familiaris; settings: time 4-24 hrs, read-out: PPB (converted)
Procedure, shortened: (§4)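 Rapid equilibrium dialysis in mouse, rat, dog, monkey or human plasma for 4 or 24 h at 2 μM.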

[24] = Efflux ratio of apparent permeability in human Caco-2 cells at 2 uM incubated for 1 hr; format: ADME, cell-based; procedure, shortened: as §3
[25] = Prodrug conversion in Beagle dog assessed as formation of N-(3-cyano-4-fluorophenyl)-4-(2-((3-ethynyloxetan-3-yl)amino)-2-oxoacetyl)-1,3,5-trimethyl-1H-pyrrole-2-carboxamide metabolite at 6.3 mg/kg, po measured for 24 hrs; format: ADME, organism-based, Canis lupus familiaris; settings: in vivo
Procedure, shortened: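 Single oral prodrug dose at molar equivalent of 30 mg/kg (rats) or […] of parent in 95% PEG 400/5% copovidone; whole blood collected into 4 volumes 75% MeOH/25% acetonitrile, centrifuged, parent quantified by LC-MS/MS; noncompartmental PK analysis.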

[26] = Plasma protein binding in mouse at 2 uM incubated for 4 to 24 hrs by equilibrium dialysis method; format: ADME, cell-free; settings: time 4-24 hrs, read-out: PPB; procedure, shortened: as §4
[27] = Plasma protein binding in rat at 2 uM incubated for 4 to 24 hrs by equilibrium dialysis method; format: ADME, cell-free; settings: time 4-24 hrs, read-out: PPB (converted); procedure, shortened: as §4
[28] = Plasma protein binding in human at 2 uM incubated for 4 to 24 hrs by equilibrium dialysis method; format: ADME, cell-free; settings: time 4-24 hrs, read-out: PPB (converted); procedure, shortened: as §4

C#CC1(NC(=O)C(=O)c2c(C)c(C(=O)Nc3ccc(F)c(C#N)c3)n(C)c2C)COC1
Activity [1]: Non-toxic | fraction unbound at 1 µM [2]: 0.286 | Vd [3]: 0.89 L/kg | Tmax [4]: 1.67 h | AUC(0-inf) [5]: 7990 ng·h/mL | AUC(0-inf) [6]: 8520 ng·h/mL | Activity [7]: Non-toxic | half-life [8]: 1.37 h | Activity [9]: Non-toxic | IC50 [10]: > 11800 nM | Tmax [11]: 1.17 h | EC50 (Hepatitis B virus [12]): 1.98 nM | AUC(0-inf) [13]: 1390 ng·h/mL | half-life at 1 µM [14]: > 6 h | half-life [15]: 6.38 h | IC50 [16]: > 11800 nM | Cmax [17]: 1830 ng/mL | half-life [18]: 14.4 h | EC50 (Hepatitis B virus [19]): 7.48 nM | bioavailability [20]: 115% | half-life [21]: 7.83 h

C#CC1(N(COP(=O)([O-])[O-])C(=O)C(=O)c2c(C)c(C(=O)Nc3ccc(F)c(C#N)c3)n(C)c2C)COC1.[Na+].[Na+]
Papp A→B at 1 h, 2 µM [22]: 4.6 ×10⁻⁶ cm/s | fraction unbound at 2 µM [23]: 0.179 | efflux ratio at 1 h, 2 µM [24]: 1.9 | Drug metabolism [25]: metabolite_detected | fraction unbound at 2 µM [26]: 0.0913 | fraction unbound at 2 µM [27]: 0.025 | fraction unbound at 2 µM [28]: 0.11
